22 molecules from ChEMBL document CHEMBL1909603, “Synthesis of novel N-(2-hydroxy-2-p-tolylethyl)-amide and N-(2-oxo-2-p-tolylethyl)-amide derivatives and their antidyslipidemic and antioxidant activity” (2011) can be followed below.

Assay type in all cases: functional
The subject of test [1] is Rattus norvegicus. The test can be described thus: Antihyperlipidemic activity in Charles Foster rat assessed as reduction of triton WR-1339-induced plasma triglyceride level at 100 mg/kg, po after 18 hrs. Also noted: scale not given: the % may be the effect or the level left. In short, it runs like this:
(§1)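 Male Charles Foster rats (100–150 g), six per group. Triton WR-1339 400 mg/kg ip with simultaneous oral dosing at 100 mg/kg, given as a gum acacia (0.2% w/v) suspension in water. Diet was withdrawn. Vehicle went to the control and triton groups. At 18 h, under thiopentone anaesthesia, retro-orbital blood was taken into EDTA and spun at 4 °C. Plasma diluted 1:3 in saline. TC, TG and PL measured by enzymatic kits. Mean SD.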

Test [2] deals with Rattus norvegicus. As to the kind of experiment: Antihyperlipidemic activity in Charles Foster rat assessed as reduction of triton WR-1339-induced plasma protein level at 100 mg/kg, po after 18 hrs. Also noted: scale not given: the % may be the effect or the level left.
Test [3] has as its system Rattus norvegicus. As to the kind of experiment: Antihyperlipidemic activity in Charles Foster rat assessed as reduction of triton WR-1339-induced plasma phospholipid level at 100 mg/kg, po after 18 hrs. Also noted: scale not given: the % may be the effect or the level left. A digest of the protocol: as §1
Test [4] deals with Rattus norvegicus. The test can be described thus: Antihyperlipidemic activity in Charles Foster rat assessed as reduction of triton WR-1339-induced plasma post heparin lipolytic activity assessed per mL of plasma at 100 mg/kg, po after 18 hrs. Also noted: scale not given: the % may be the effect or the level left. A digest of the protocol: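 Male Charles Foster rats (100–150 g), six per group. Triton WR-1339 400 mg/kg ip together with an oral 100 mg/kg dose in gum acacia suspension. Diet was withdrawn and vehicle controls were included. At 18 h, EDTA plasma was taken from retro-orbital blood. Post-heparin lipolytic activity was measured spectrophotometrically as nmol free fatty acid formed/h/ml plasma. Mean SD.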

Test [5] has as its system Rattus norvegicus. The test can be described thus: Antihyperlipidemic activity in Charles Foster rat assessed as reduction of triton WR-1339-induced plasma total cholesterol level at 100 mg/kg, po after 18 hrs. Also noted: scale not given: the % may be the effect or the level left. In short, it runs like this: as §1
Test [6] can be described thus: Antioxidant activity assessed as hydroxyl radical scavenging activity by measuring malondialdehyde formation at 200 mg/ml after 90 mins by thiobarbituric acid method. A digest of the protocol:
(§2)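 Non-enzymic hydroxyl radical generation: deoxyribose 2.8 mM, FeSO4 2 mM, sodium ascorbate 2.0 mM and H2O2 2.8 mM in 50 mM KH2PO4 pH 7.4, with or without sample. Incubated at 37 °C for 90 min alongside reference samples and reagent blanks. MDA measured spectrophotometrically by the thiobarbituric acid method.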

A short description of test [7]: Antioxidant activity against microsomal lipid peroxidation assessed as malondialdehyde formation at 100 mg/ml after 90 mins by thiobarbituric acid method.
The nature of test [8]: Antioxidant activity assessed as xanthine-xanthine oxidase generated superoxide anion scavenging at 100 mg/ml after 30 mins by NBT reduction assay. In short, it runs like this: (§3)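 Enzymic superoxide generation with xanthine, xanthine oxidase (0.04 U) and nitroblue tetrazolium in 100 mM phosphate buffer pH 8.2, with or without sample. Incubated at 37 °C for 30 min, then stopped with glacial acetic acid. Formazan read at 560 nm. Percent inhibition calculated using ε 7.2 × 10³ M/cm.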

A short description of test [9]: Antioxidant activity assessed as xanthine-xanthine oxidase generated superoxide anion scavenging at 200 mg/ml after 30 mins by NBT reduction assay. A digest of the protocol: as §3
Test [10] in a line: Antioxidant activity against microsomal lipid peroxidation assessed as malondialdehyde formation at 200 mg/ml after 90 mins by thiobarbituric acid method.
A short description of test [11]: Antioxidant activity assessed as hydroxyl radical scavenging activity by measuring malondialdehyde formation at 100 mg/ml after 90 mins by thiobarbituric acid method. A digest of the protocol:
as §2

Consider `Cc1ccc(C(O)CNC(=O)/C=C/c2ccc(O)cc2)cc1` (mixture of isomers), for which the Activity was 9% in test [1]; 8% in test [2]; 9% in test [3]; 7% in test [4]; 7% in test [5].

On to `Cc1ccc(C(O)CNC(=O)Cc2cccnc2)cc1` (racemic), for which the Activity in test [1] was 25%; in test [2], 23%; in [6], 29%; in test [7] it was 22%; in test [8], 17%; in [9] it was 31%. The Activity in test [10] is 29%; in [11], 17%; in [3], 22%; in [4], 19%; in test [5], 23%.

With `COc1cc(/C=C/C(=O)NCC(=O)c2ccc(C)cc2)ccc1O`, the Activity in test [1] is 10%; in test [2], 10%; in test [3], 6%; in test [4], 13%; in test [5], 5%.

For the molecule `Cc1ccc(C(O)CNC(=O)c2ccc(Cl)c([N+](=O)[O-])c2)cc1` (racemic), the Activity in [1] amounted to 11%; in test [2], 11%; in test [3], 7%; in test [4], 8%; in test [5] it was 5%.

Take `Cc1ccc(C(=O)CNC(=O)Cc2cccnc2)cc1`: the Activity came to 5% in test [1]; 7% in test [2]; 7% in [3]; 8% in test [4]; 7% in test [5].

On to `Oc1ncnc2[nH]ncc12`, for which the Activity in test [9] worked out at 69%.

Regarding `Cc1ccc(C(O)CNC(=O)/C=C/c2ccc(Cl)c(Cl)c2)cc1` (racemic), the Activity in test [1] is 14%; in [2], 15%; in test [3], 13%; in [4], 14%; in test [5], 16%.

Regarding `Cc1ccc(C(=O)CNC(=O)/C=C/c2ccc(Cl)c(Cl)c2)cc1`, the Activity is 12% in test [1]; 13% in test [2]; 12% in [3]; 6% in [4]; 12% in [5].

For `OC[C@@H](O)[C@@H](O)[C@H](O)[C@H](O)CO`, the Activity in test [6] is 45%.

As for `Cc1ccc(C(O)CNC(=O)/C=C/c2ccccc2O)cc1` (mixture of isomers), the Activity was found to be 9% in test [1]; 8% in test [2]; 7% in test [3]; 5% in test [4]; 8% in test [5].

Regarding `Cc1ccc(C(=O)CNC(=O)/C=C/c2ccc(OS(=O)(=O)c3ccc(C)cc3)cc2)cc1`, the Activity in [1] turned out to be 4%; in test [2], 6%; in test [3] it was 9%; in [4] it was 7%; in test [5], 7%.

With `COc1cc(/C=C/C(=O)NCC(O)c2ccc(C)cc2)ccc1O` (mixture of isomers), the Activity was 23% in test [1]; 21% in test [2]; 27% in test [6]; 19% in test [7]; 21% in test [8]; 32% in test [9]. Moreover, the Activity in [10] turned out to be 23%; in test [11], 18%; in [3] it was 22%; in test [4] it was 21%; in test [5], 24%.

For `Cc1ccc(C(=O)CNC(=O)Cc2ccc(F)cc2)cc1`, the Activity in [1] was determined as 11%; in [2], 19%; in [3], 15%; in [4], 6%; in test [5], 14%.

For `Cc1ccc(C(=O)CNC(=O)/C=C/c2ccc(O)cc2)cc1`, the Activity in test [1] came out at 21%; in [2], 20%; in test [6], 29%; in test [7] it was 22%; in [8] it was 17%; in [9] it was 31%. In addition, the Activity in [10] is 29%; in [11], 17%; in [3] it was 23%; in [4], 19%; in [5], 22%.

`Cc1c(C)c2c(c(C)c1O)CC[C@@](C)(CCC[C@H](C)CCC[C@H](C)CCCC(C)C)O2`: the Activity in [10] was 63%.

In the case of `Cc1ccc(C)c(OCCCC(C)(C)C(=O)O)c1` [GEMFIBROZIL], the Activity was 31% in test [1]; 31% in [2]; 36% in test [3]; 23% in [4]; 33% in test [5].

Regarding `Cc1ccc(C(=O)CNC(=O)c2ccc(Cl)c([N+](=O)[O-])c2)cc1`, the Activity in test [1] was 9%; in [2], 9%; in [3], 5%; in [4], 8%; in test [5], 4%.

`COc1ccc(CC(=O)NCC(=O)c2ccc(C)cc2)cc1OC`: the Activity in [1] was 12%; in test [2], 14%; in test [3], 14%; in test [4] it was 12%; in [5], 10%.

As to `Cc1ccc(C(=O)CNC(=O)/C=C/c2ccccc2O)cc1`, the Activity in test [1] amounted to 9%; in test [2] it was 8%; in [3] it was 10%; in test [4], 10%; in [5], 11%.

Turning to `Cc1ccc(C(=O)CNC(=O)c2cccnc2)cc1`, the Activity in test [1] amounted to 2%; in test [2], 4%; in test [3] it was 6%; in test [4] it was 6%; in [5] it was 4%.

In the case of `Cc1ccc(C(=O)CNC(=O)CCc2cccnc2)cc1`, the Activity worked out at 22% in [1]; 21% in test [2]; 33% in test [6]; 19% in test [7]; 24% in [8]; 31% in [9]. In addition, the Activity amounted to 29% in [10]; 19% in test [11]; 24% in [3]; 20% in [4]; 24% in test [5].

In the case of `COc1ccc([C@@H](O)CNC(=O)/C=C/c2ccccc2)cc1` [AEGELINE], the Activity in test [1] stood at 22%; in test [2], 24%; in test [6] it was 22%; in [8], 19%; in test [9] it was 25%; in test [11] it was 18%. For the same molecule, the Activity amounted to 23% in test [3], 14% in [4] and 24% in [5].
